Assay results taken from EPA's CvTdb concentration-time database.

Test system: human
Test: amount in urine after dosing (umol)
Summary of the method: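 Points were largely digitised from plot screenshots with WebPlotDigitizer or otherwise copied from tables, and they remain in the units each source reported. They come from published in vivo toxicokinetic studies and two structured collections. Sampling and analytical methods follow each source and were often not reported.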

CC(O)C(C)(C)O (configuration not stated) [2-methyl-2,3-butanediol]
dosed: tert-amyl methyl ether, inhalation, duration: 4 hr
Conditions | amount in urine
0.2902 h, 38.4 ppm | 3.72
6.051 h, 3.8 ppm | 2.15
6.373 h, 38.4 ppm | 16.5
12.12 h, 3.8 ppm | 3.45
12.25 h, 38.4 ppm | 30.5
18.08 h, 3.8 ppm | 2.56
18.3 h, 38.4 ppm | 29.8
24.08 h, 3.8 ppm | 3.27
24.35 h, 38.4 ppm | 31.2
30.04 h, 3.8 ppm | 2.77
30.25 h, 38.4 ppm | 25.2
36.13 h, 3.8 ppm | 2.42
36.31 h, 38.4 ppm | 28.1
42.02 h, 3.8 ppm | 1.67
42.34 h, 38.4 ppm | 17
47.89 h, 3.8 ppm | 2.12
48.2 h, 38.4 ppm | 23.9
54.05 h, 3.8 ppm | 1.93
54.23 h, 38.4 ppm | 14.1
59.94 h, 3.8 ppm | 1.6
60.36 h, 38.4 ppm | 18.1
66.02 h, 3.8 ppm | 1.63
66.19 h, 38.4 ppm | 12.1
71.9 h, 3.8 ppm | 1.44
72.24 h, 38.4 ppm | 11.2
225 s, 3.8 ppm | 0.476

dosed: tert-amyl methyl ether, oral
Conditions | amount in urine
0.2379 h, 5 mg | 0.118
6.002 h, 15 mg | 1.07
6.23 h, 5 mg | 0.379
11.79 h, 15 mg | 1.97
12.07 h, 5 mg | 0.593
17.9 h, 15 mg | 2.14
18.15 h, 5 mg | 0.435
24 h, 15 mg | 2.43
24.24 h, 5 mg | 0.394
29.83 h, 15 mg | 2.27
30.07 h, 5 mg | 0.532
35.87 h, 15 mg | 2.31
36.08 h, 5 mg | 0.4
41.73 h, 15 mg | 1.29
42.17 h, 5 mg | 0.374
47.83 h, 15 mg | 1.66
48.27 h, 5 mg | 0.367
53.95 h, 15 mg | 1.48
54.08 h, 5 mg | 0.38
59.71 h, 15 mg | 1.02
60.18 h, 5 mg | 0.324
65.84 h, 15 mg | 0.758
66.2 h, 5 mg | 0.264
71.94 h, 15 mg | 1.05
72 h, 5 mg | 0.243
77.76 h, 15 mg | 1.07
78.1 h, 5 mg | 0.243
83.97 h, 15 mg | 0.611
84.2 h, 5 mg | 0.244
89.71 h, 15 mg | 0.61
90 h, 5 mg | 0.214
95.84 h, 15 mg | 0.463
96.03 h, 5 mg | 0.188
235 s, 15 mg | 0.223

CC(C)(O)C(=O)O [2-hydroxyisobutyrate]
dosed: methyl tert-butyl ether, oral
Conditions | amount in urine
0 h, 5 mg | 0.0411
6.05 h, 15 mg | 3.18
6.268 h, 5 mg | 1.19
12.12 h, 5 mg | 2.99
12.19 h, 15 mg | 8.45
18.04 h, 15 mg | 10.7
18.39 h, 5 mg | 3.79
24.12 h, 15 mg | 9.14
24.44 h, 5 mg | 3.07
29.96 h, 15 mg | 11.8
30.29 h, 5 mg | 3.64
36.26 h, 15 mg | 9.95
36.46 h, 5 mg | 2.37
42.05 h, 15 mg | 4.96
42.31 h, 5 mg | 1.27
48.24 h, 15 mg | 2.63
48.47 h, 5 mg | 0.849
54.1 h, 15 mg | 3.08
54.53 h, 5 mg | 0.89
59.87 h, 15 mg | 1.63
60.27 h, 5 mg | 0.438
66.05 h, 15 mg | 0.953
66.44 h, 5 mg | 0.123
71.92 h, 15 mg | 0.593
72.6 h, 5 mg | 0.0411
77.99 h, 15 mg | 0.596
83.85 h, 15 mg | 0.357
90.03 h, 15 mg | 0.279
95.89 h, 15 mg | 0.322

inhalation, duration: 4 hr
Conditions | amount in urine
0 h, dosed: methyl tert-butyl ether, 4.5 ppm | 10.8
0.116 h, dosed: methyl tert-butyl ether, 38.7 ppm | 17.8
0.1579 h, dosed: ethyl tert-butyl ether, 40.6 ppm | 13.3
0.2123 h, dosed: ethyl tert-butyl ether, 4.5 ppm | 11.1
6 h, dosed: ethyl tert-butyl ether, 40.6 ppm | 41
6.115 h, dosed: ethyl tert-butyl ether, 4.5 ppm | 19.1
6.219 h, dosed: methyl tert-butyl ether, 38.7 ppm | 71.9
6.261 h, dosed: methyl tert-butyl ether, 4.5 ppm | 20.2
12 h, dosed: ethyl tert-butyl ether, 40.6 ppm | 65.3
12 h, dosed: methyl tert-butyl ether, 4.5 ppm | 26.8
12.13 h, dosed: methyl tert-butyl ether, 38.7 ppm | 147
12.31 h, dosed: ethyl tert-butyl ether, 4.5 ppm | 23.3
18 h, dosed: ethyl tert-butyl ether, 40.6 ppm | 61.2
18.26 h, dosed: methyl tert-butyl ether, 4.5 ppm | 21.8
18.32 h, dosed: ethyl tert-butyl ether, 4.5 ppm | 21.5
18.4 h, dosed: methyl tert-butyl ether, 38.7 ppm | 149
24 h, dosed: ethyl tert-butyl ether, 40.6 ppm | 50.2
24 h, dosed: methyl tert-butyl ether, 4.5 ppm | 24.3
24.14 h, dosed: methyl tert-butyl ether, 38.7 ppm | 134
24.23 h, dosed: ethyl tert-butyl ether, 4.5 ppm | 20.8
30 h, dosed: ethyl tert-butyl ether, 40.6 ppm | 70.5
30.26 h, dosed: methyl tert-butyl ether, 4.5 ppm | 27.8
30.41 h, dosed: ethyl tert-butyl ether, 4.5 ppm | 22.2
30.42 h, dosed: methyl tert-butyl ether, 38.7 ppm | 132
36.1 h, dosed: methyl tert-butyl ether, 4.5 ppm | 18.2
36.14 h, dosed: methyl tert-butyl ether, 38.7 ppm | 85.6
36.21 h, dosed: ethyl tert-butyl ether, 40.6 ppm | 51
36.28 h, dosed: ethyl tert-butyl ether, 4.5 ppm | 14.6
42.16 h, dosed: ethyl tert-butyl ether, 40.6 ppm | 41.8
42.16 h, dosed: methyl tert-butyl ether, 4.5 ppm | 14.4
42.29 h, dosed: methyl tert-butyl ether, 38.7 ppm | 63
42.3 h, dosed: ethyl tert-butyl ether, 4.5 ppm | 13.6
48.13 h, dosed: methyl tert-butyl ether, 38.7 ppm | 41.8
48.16 h, dosed: ethyl tert-butyl ether, 40.6 ppm | 34.3
48.47 h, dosed: ethyl tert-butyl ether, 4.5 ppm | 14.4
54.21 h, dosed: ethyl tert-butyl ether, 40.6 ppm | 30.1
54.31 h, dosed: methyl tert-butyl ether, 38.7 ppm | 48.6
60.15 h, dosed: methyl tert-butyl ether, 38.7 ppm | 33.6
60.16 h, dosed: ethyl tert-butyl ether, 40.6 ppm | 37.6
66.16 h, dosed: ethyl tert-butyl ether, 40.6 ppm | 20.9
66.32 h, dosed: methyl tert-butyl ether, 38.7 ppm | 24
72.06 h, dosed: methyl tert-butyl ether, 38.7 ppm | 17.8
72.16 h, dosed: ethyl tert-butyl ether, 40.6 ppm | 17.5
